pIC50: −log10 of the molar value.
Experiments:
[1] = Cytotoxicity against human CFU-GM cells at 60 ug by disk diffusion assay; assay type: functional
Procedure, shortened: (§1)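 15 µL of sample dried overnight on 6.5 mm filter disk. Disk placed near edge of 60 mm dish of cells plated in soft agar, incubated 7-10 days. Zone of inhibition measured from disk edge to start of normal-sized colony formation, disk diameter taken as 200 units. Overly toxic samples diluted 1:4 or 1:10 and retested.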

[2] = Cytotoxicity against human H125M cells at 15 ug by disk diffusion assay; assay type: functional; procedure, shortened: as §1
[3] = Cytotoxicity against human CFU-GM cells at 3.75 ug by disk diffusion assay; assay type: functional; procedure, shortened: as §1
L1210 [4] = assay: Cytotoxicity against mouse L1210 cells at 15 ug by disk diffusion assay; assay type: functional; procedure, shortened: as §1
[5] = Cytotoxicity against human CFU-GM cells at 0.94 ug by disk diffusion assay; assay type: functional; procedure, shortened: as §1
[6] = Inhibition of bovine heart mitochondrial complex1 activity; set-up: species or system Bos taurus
Procedure, shortened: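 Bovine heart submitochondrial particles, 15 µg/mL, in 0.25 M sucrose, 1 mM MgCl2, 50 mM phosphate pH 7.5. Inhibitor added at various concentrations and equilibrated 5 min. Reaction started with 150 µM NADH and followed spectrophotometrically at 340 nm. IC50 derived.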

L1210 [7] = assay: Cytotoxicity against mouse L1210 cells at 3.75 ug by disk diffusion assay; assay type: functional; procedure, shortened: as §1
CCRF-CEM [8] = assay: Cytotoxicity against human CEM cells at 15 ug by disk diffusion assay; assay type: functional; procedure, shortened: as §1
L1210 [9] = assay: Cytotoxicity against mouse L1210 cells at 60 ug by disk diffusion assay; assay type: functional; procedure, shortened: as §1
MC-38 [10] = assay: Cytotoxicity against mouse Colon 38 cells at 15 ug by disk diffusion assay; assay type: functional; procedure, shortened: as §1
[11] = Cytotoxicity against human CFU-GM cells at 15 ug by disk diffusion assay; assay type: functional; procedure, shortened: as §1
HCT-116 [12] = assay: Cytotoxicity against human HCT116 cells; assay type: functional, cell-based
MC-38 [13] = assay: Cytotoxicity against mouse Colon 38 cells at 3.75 ug by disk diffusion assay; assay type: functional; procedure, shortened: as §1
L1210 [14] = assay: Cytotoxicity against mouse L1210 cells at 0.94 ug by disk diffusion assay; assay type: functional; procedure, shortened: as §1
MC-38 [15] = assay: Cytotoxicity against mouse Colon 38 cells at 0.94 ug by disk diffusion assay; assay type: functional; procedure, shortened: as §1
MC-38 [16] = assay: Cytotoxicity against mouse Colon 38 cells at 60 ug by disk diffusion assay; assay type: functional; procedure, shortened: as §1
HCT-116 [17] = assay: Cytotoxicity against human HCT116 cells at 15 ug by disk diffusion assay; assay type: functional; procedure, shortened: as §1
L1210 [18] = assay: Cytotoxicity against mouse L1210 cells at 0.3 ug by disk diffusion assay; assay type: functional; procedure, shortened: as §1
MC-38 [19] = assay: Cytotoxicity against mouse Colon 38 cells at 30 ug by disk diffusion assay; assay type: functional; procedure, shortened: as §1
[20] = Cytotoxicity against human CFU-GM cells at 0.3 ug by disk diffusion assay; assay type: functional; procedure, shortened: as §1
MC-38 [21] = assay: Cytotoxicity against mouse Colon 38 cells at 3 ug by disk diffusion assay; assay type: functional; procedure, shortened: as §1
[22] = Cytotoxicity against human CFU-GM cells at 30 ug by disk diffusion assay; assay type: functional; procedure, shortened: as §1
HCT-116 [23] = assay: Cytotoxicity against human HCT116 cells at 30 ug by disk diffusion assay; assay type: functional; procedure, shortened: as §1
L1210 [24] = assay: Cytotoxicity against mouse L1210 cells at 30 ug by disk diffusion assay; assay type: functional; procedure, shortened: as §1
CCRF-CEM [25] = assay: Cytotoxicity against human CEM cells at 30 ug by disk diffusion assay; assay type: functional; procedure, shortened: as §1
[26] = Cytotoxicity against human CFU-GM cells at 3 ug by disk diffusion assay; assay type: functional; procedure, shortened: as §1
L1210 [27] = assay: Cytotoxicity against mouse L1210 cells at 3 ug by disk diffusion assay; assay type: functional; procedure, shortened: as §1
MC-38 [28] = assay: Cytotoxicity against mouse Colon 38 cells at 0.3 ug by disk diffusion assay; assay type: functional; procedure, shortened: as §1
[29] = Cytotoxicity against human H125M cells at 30 ug by disk diffusion assay; assay type: functional; procedure, shortened: as §1

SMILES | inhibition zone (IZ) [1] | inhibition zone (IZ) [2] | inhibition zone (IZ) [3] | inhibition zone (IZ) (L1210 [4]) | inhibition zone (IZ) [5] | pIC50 [6] | inhibition zone (IZ) (L1210 [7]) | inhibition zone (IZ) (CCRF-CEM [8]) | inhibition zone (IZ) (L1210 [9]) | inhibition zone (IZ) (MC-38 [10]) | inhibition zone (IZ) [11] | pIC50 (HCT-116 [12]) | inhibition zone (IZ) (MC-38 [13]) | inhibition zone (IZ) (L1210 [14]) | inhibition zone (IZ) (MC-38 [15]) | inhibition zone (IZ) (MC-38 [16]) | inhibition zone (IZ) (HCT-116 [17]) | also measured
CCCCCCCCCC[C@@H](O)[C@H]1CC[C@@H]([C@@H]2CC[C@H]([C@H](O)CCCCCCCCCC[C@@H](O)CC3=C[C@H](C)OC3=O)O2)O1 | 650 Zone units | 350 Zone units | 500 Zone units | 100 Zone units | 450 Zone units | 8.12 | 150 Zone units | 0 Zone units | 450 Zone units | 800 Zone units | 300 Zone units | 7.74 | 750 Zone units | 150 Zone units | 550 Zone units | 800 Zone units | 500 Zone units | 
CCCCCCC[C@H](O)CC[C@H](O)[C@H]1CC[C@H]([C@H]2CC[C@H]([C@@H](O)CCCCCCCCCC[C@@H](O)CC3=C[C@H](C)OC3=O)O2)O1 | 750 Zone units | 550 Zone units | 450 Zone units | 300 Zone units | 450 Zone units |  | 400 Zone units | 150 Zone units | 600 Zone units | 900 Zone units | 300 Zone units |  | 850 Zone units | 100 Zone units | 750 Zone units | >1000 Zone units | 600 Zone units | 
CCCCCCCCCC[C@H](O)[C@H]1CC[C@@H]([C@@H]2CC[C@H]([C@@H](O)CCCCCCCCCC[C@@H](O)CC3=C[C@H](C)OC3=O)O2)O1 | 700 Zone units | 400 Zone units | 600 Zone units | 200 Zone units | 550 Zone units | 8.30 | 250 Zone units | 0 Zone units | 650 Zone units | 900 Zone units | 250 Zone units | 9.16 | 800 Zone units | 100 Zone units | 700 Zone units | 800 Zone units | 550 Zone units | 
CCCCCCC[C@H](O)CC[C@H](O)[C@H]1CC[C@H]([C@H]2CC[C@H]([C@H](O)CCCCCCCCCC[C@@H](O)CC3=C[C@H](C)OC3=O)O2)O1 | 700 Zone units | 100 Zone units | 550 Zone units | 250 Zone units | 500 Zone units |  | 350 Zone units | 0 Zone units | 700 Zone units | 950 Zone units | 400 Zone units |  | 750 Zone units | 150 Zone units | 600 Zone units | 900 Zone units | 600 Zone units | 
CCCCCCCCCC[C@@H](O)[C@H]1CC[C@@H]([C@@H]2CC[C@@H]([C@H](O)CCCCCCCCCC[C@@H](O)CC3=C[C@H](C)OC3=O)O2)O1 |  |  |  |  |  | 8.70 |  |  |  |  |  |  |  |  |  |  |  | inhibition zone (IZ) (L1210 [18]): 100 Zone units; inhibition zone (IZ) (MC-38 [19]): 850 Zone units; inhibition zone (IZ) [20]: 450 Zone units; inhibition zone (IZ) (MC-38 [21]): 700 Zone units; inhibition zone (IZ) [22]: 650 Zone units; inhibition zone (IZ) (HCT-116 [23]): 500 Zone units; inhibition zone (IZ) (L1210 [24]): 300 Zone units; inhibition zone (IZ) (CCRF-CEM [25]): 200 Zone units; inhibition zone (IZ) [26]: 550 Zone units; inhibition zone (IZ) (L1210 [27]): 200 Zone units; inhibition zone (IZ) (MC-38 [28]): 450 Zone units; inhibition zone (IZ) [29]: 500 Zone units

From ChEMBL document CHEMBL1152304, “Alteration of the bis-tetrahydrofuran core stereochemistries in asimicin can affect the cytotoxicity” (J Med Chem, 2008)
